This note sets out measurements from ChEMBL document CHEMBL3351432, “Microwave-assisted synthesis of phenanthroimidazole derivatives as stabilizer of c-myc G-quadruplex DNA” (Bioorg Med Chem, 2014).

Activity calls are given as the source filed them. No cut-off for these calls is given here.

Data set [1] in a line: Drug uptake in cytoplasm of human MCF7 cells at 10 uM after 24 hrs by fluorescence microscopy. It is filed as ADME, cell-based. The conditions noted are these: mcf7, 24 h. In a few lines:
(§1)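 MCF-7 cells seeded at 5 × 10^4 per well, exposed to compound at 10 μM for 24 h, then imaged by fluorescence microscopy for intracellular fluorescence and morphology.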

Data set [2] in a line: Drug uptake in nucleus of human MCF7 cells at 10 uM after 24 hrs by fluorescence microscopy. It is filed as ADME, cell-based. The conditions noted are these: mcf7, 24 h. In a few lines: as §1
A further data set concerns MDA-MB-231. Put plainly: Growth inhibition of human MDA-MB-231 cells after 72 hrs ny MTT assay. The data set is classed as functional, cell-based. Particulars: MDA-MB-231, 72 h. Summed up: (§2)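 MTT viability assay. Cells seeded at 3 × 10^3 per well and allowed 24 h, then treated 72 h with a concentration series from 1 mM DMSO stocks. MTT (5 mg/ml in PBS) added for 5 h, formazan dissolved in DMSO, absorbance read at 570 nm.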
On the technique in general: Tetrazolium assays rely on reduction of a dye to a coloured formazan, in cell work by metabolically active cells.

The subject of a further data set is HeLa. Put plainly: Growth inhibition of human HeLa cells after 72 hrs by MTT assay. It is filed as functional, cell-based. Summed up:
as §2

Data set [3] has as its system MCF7. Put plainly: Growth inhibition of human MCF7 cells after 72 hrs by MTT assay. The data set is classed as functional, cell-based. Particulars: MCF7, 72 h. Summed up:
as §2

Data set [4] can be described thus: Binding affinity to c-myc G-quadruplex DNA (unknown origin) assessed as hypochromism at IL absorption at 20 uM by electronic spectra titration method. Summed up:
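Titration in Tris-KCl buffer pH 7.2 with ligand held at 20 μM and G4 DNA added stepwise. 3 min incubation before each UV-vis spectrum. Hypochromism read at the intraligand band (250–300 nm).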

For data set [5], the system named is MCF7. Put plainly: Induction of cell shrinking in human MCF7 cells at 10 uM after 24 hrs by fluorescence microscopy. It is filed as functional, cell-based. Summed up: as §1
Data set [6] has as its system MCF7. Put plainly: Induction of cell membrane changes in human MCF7 cells assessed as roughening and unevening of cell membrane surface at 10 uM after 24 hrs by fluorescence microscopy. It is filed as functional. Summed up:
as §1

A short description of data set [7]: Binding affinity to c-myc G-quadruplex DNA (unknown origin) assessed as reduction in DNA CD signal strengths […] by CD spectroscopy. More on the design: scale not given: the % may be the effect or the level left. Summed up:
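CD of pre-folded c-myc G4 DNA (2 × 10^-6 M) in Tris-KCl buffer pH 7.2, 1 cm cell. Ligand added from 1 mM stock every 3 min, final range (0–118) × 10^-6 M.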

The nature of data set [8]: Binding affinity to c-myc G-quadruplex DNA (unknown origin) assessed as change in melting temperature at 3 uM by FRET assay. Summed up: (§3)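 FAM/TAMRA dual-labelled c-myc oligonucleotide (1 μM) in Tris-KCl buffer pH 7.2, annealed at 92 °C for 5 min and slowly cooled to room temperature. Compound added at varying concentrations. Fluorescence melting curves recorded on a real-time PCR system, holding each temperature 30 s before each reading. Tm shift taken relative to the no-compound control.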

The nature of data set [9]: Stabilization of c-myc G-quadruplex DNA (unknown origin) assessed as reduction in Taq polymerase-mediated 5' to 3' extension at 10 to 40 uM by PCR stop assay. In a few lines:
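PCR-stop assay in 1× PCR buffer with c-myc G4 DNA primer pair (10 pM each), dNTPs 0.16 mM, Taq 2.5 U and compound over 0–250 μM. Cycling: 94 °C 3 min, then 30 cycles of 94/58/72 °C for 30 s each. Products run on 15% native PAGE in TBE and silver stained.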

The nature of data set [10]: Binding affinity to c-myc G-quadruplex DNA (unknown origin) assessed as change in melting temperature at 1 uM by FRET assay. Summed up: as §3
A short description of data set [11]: Binding affinity to c-myc G-quadruplex DNA (unknown origin) assessed as increase in melting temperature by FRET assay. In a few lines: as §3
Data set [12] relates to MCF7. Put plainly: Induction of apoptosis in human MCF7 cells assessed as cell membrane rupture at 10 uM after 24 hrs by fluorescence microscopy. It is filed as functional, cell-based. Summed up: as §1

As for `Brc1ccccc1-c1nc2c3cccnc3c3ncccc3c2[nH]1`, the Drug uptake result in data set [1] and in data set [2] was “Active” in each case. Besides, the results for the IC50 with MDA-MB-231, in the data set on HeLa and with MCF7 [3] were 36 µM, 7.9 µM and 27.3 µM, respectively.
Turning to `O=S(=O)(O)c1ccccc1-c1nc2c3cccnc3c3ncccc3c2[nH]1`, the Drug uptake result in data set [1] and in data set [2] was “Not Active” throughout. Besides, the IC50 with MDA-MB-231 came to 152 µM; in the data set with HeLa, 240 µM; with MCF7 [3] it was 162 µM.
As for `c1ccc(-c2nc3c4cccnc4c4ncccc4c3[nH]2)cc1`, the Drug uptake entry in data set [1] and in [2] was “Not Active” each time. The IC50 in the data set on MDA-MB-231 was 74.2 µM; with HeLa, 5.1 µM; with MCF7 [3], 72.6 µM.
Consider `O=S(=O)(O)c1ccc(-c2nc3c4cccnc4c4ncccc4c3[nH]2)cc1`, for which the Drug uptake result in [1] and in data set [2] was “Not Active” in each case. Also, the IC50 in the data set on MDA-MB-231 is 60 µM; with HeLa, 62.4 µM; with MCF7 [3], 184 µM.
`Brc1ccc(-c2nc3c4cccnc4c4ncccc4c3[nH]2)cc1`: the Drug uptake entry in data set [1] and in [2] was “Active” throughout. For the same compound, the Activity is 9.4% in [4]; less than 20% with MCF7 [6]; 23% in data set [7]; “Dose-dependent effect” in [9]; “Dose-dependent effect” in data set [11]. Also, the result with MCF7 [5] and in the data set with MCF7 [12] was Active. Besides, the figures for the IC50 in the data set on MDA-MB-231, with HeLa and in the data set with MCF7 [3] were 3.6 µM, 8.5 µM and 22.9 µM, respectively. In addition, the ΔTm was determined as 6.4 °C in data set [8] and 3.4 °C in [10].

As a reminder, the IC50 is the concentration at which inhibition is half-maximal. A word on the ΔTm: it is the change in melting temperature against a reference sample.
